RORA act: activates the human nuclear receptor RORA; P35398; CHO-K1 Gal4-RORA LBD luciferase reporter, luminescence; percent increase over mock-subtracted basal signal; activation, % at 10 µM; hit rate 1.5% among 65,000; AID 560;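 active = activation above the mean of all tested compounds plus 3 SD, cut at about 49% in these data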;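 also: 0% = DMSO-treated RORA cells and 100% = added signal equal to DMSO minus mock-transfected cells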
ERa SRC1 inh: blocks coactivator binding to human estrogen receptor alpha | P03372 | TR-FRET ER-alpha LBD / SRC-1 peptide, estradiol-bound | inhibition, % at 25.6 µM | hit rate 1.7% among 86,000 | AID 629; in the data active = inhibition above about 50%;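 also: 0% = receptor plus peptide control and 100% = peptide only without receptor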
SF1 activator: activates the human nuclear receptor SF-1. Q13285. CHO-K1 Gal4-SF-1 LBD luciferase reporter; % increase over DMSO SF-1-specific signal. activation, % at 10 µM. hit rate 1.9% among 65,000. AID 522;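 active = activation above the mean activation of all tested compounds plus 3 SD, cut at about 50% in these data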
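Assay system – CHO-K1 cells with Gal4–hSF-1 LBD chimera plus Gal4-driven luciferase · Quantity – 4,000 cells per well · Times – compound added 1 h post-seeding, 20 h exposure at 37 °C, 5% CO2 · Measured by – luciferase light emission · Benchmarks – DMSO and mock-transfected background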
ERb coact inh: ER-beta (human) coactivator binding inhibition; Q92731; inhibition, % at 25.6 µM; TR-FRET ER-beta LBD / SRC1-Cy5 peptide binding; receptor agonist-loaded with 1 µM estradiol; hit rate 1.3% among 86,000; AID 633;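 active = compounds whose percent inhibition of the receptor-coactivator binding signal exceeds about 50% in the single-dose screen, limit read from the data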;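 also: 0% = receptor plus peptide wells without compound and 100% = peptide-only wells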
Target sequence (Q92731 whole entry, looked up, the tested form may be a part): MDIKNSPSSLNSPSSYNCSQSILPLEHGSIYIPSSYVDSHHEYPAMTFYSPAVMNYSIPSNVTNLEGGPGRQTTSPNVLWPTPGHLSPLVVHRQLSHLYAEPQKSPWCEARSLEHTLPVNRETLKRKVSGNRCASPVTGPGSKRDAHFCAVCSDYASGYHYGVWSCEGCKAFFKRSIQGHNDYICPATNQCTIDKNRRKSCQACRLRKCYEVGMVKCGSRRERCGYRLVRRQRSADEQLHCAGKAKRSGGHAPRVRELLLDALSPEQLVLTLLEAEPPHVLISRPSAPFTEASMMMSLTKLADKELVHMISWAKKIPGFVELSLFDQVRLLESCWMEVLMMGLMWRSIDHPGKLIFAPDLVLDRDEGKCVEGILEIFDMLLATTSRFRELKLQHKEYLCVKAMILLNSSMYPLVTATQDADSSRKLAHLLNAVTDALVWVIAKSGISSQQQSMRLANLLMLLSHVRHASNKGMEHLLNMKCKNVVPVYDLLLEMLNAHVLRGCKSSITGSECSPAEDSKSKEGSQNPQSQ
BAP1 inh: human BAP1 deubiquitinase inhibition | Q92560 | recombinant BAP1, Ub-AMC hydrolysis fluorescence kinetic; hits give low values | calls only at 20 µM | hit rate 0.48% among 72,000 | AID 436;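 active = activity remaining at or below 50% of control, provided the compound also passes the data quality filters; inactive = the rest, including low values that fail the filters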;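 also: 100% = DMSO wells rate and 0% = substrate alone blank rate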
ERa coact pot: ER-alpha (human) coactivator binding potentiation | P03372 | TR-FRET ERalpha-LBD/SRC-Cy5 coactivator binding, 2 h; 100 = basal binding, no effect | hit rate 1.3% among 86,000 | coactivator binding (% of control), % at 25.6 µM | AID 639; in the data active = activity above about 200%;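 also: binding measured in presence of low estradiol as agonist stimulus; 0% = peptide alone without receptor and 100% = receptor with peptide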
* hit, by the source's call; i = inactive; . = no result given; [ ] = remark or other dose. Compounds with a hit are over-represented: about 5.1% of the library has one in this group of screens.

SMILES	RORA act	ERa SRC1 inh	SF1 activator	ERb coact inh	BAP1 inh	ERa coact pot
O=C(O)c1ccc2oc(SCC(=O)N3CCCCC3)nc2c1	29	7	54*	10	i	101
CCC(C)(C)n1nnnc1C(c1cc2ccc(OC)cc2[nH]c1=O)N1CCc2ccccc21 (configuration not stated)	33	19	-10	6	i	256*
Cc1ccc(-n2nc(C)cc2N)cc1	.	.	.	.	i	.
CCOC(=O)c1c(-c2ccccc2)c2cc([N+](=O)[O-])ccc2[nH]c1=O	.	.	.	.	i	.
CCOc1cccc(C(=O)Nc2nc(-c3ccc(S(=O)(=O)N4CCOCC4)cc3)cs2)c1	-1	-2	5	-7	.	166
CCCn1c(C)nc2c(c1=O)c1nc3ccccc3nc1n2CCc1ccccc1	-16	53*	-16	33	.	141
O=C(Nc1ccc2c(c1)OCO2)C1CCN(C(=O)CSc2ncnc3ccccc23)CC1	11	55*[fluorescence artefact?]	11	46	.	60
O=C(Cn1c(=O)oc2ccccc21)Nc1ccc(S(=O)(=O)N2CCCCC2)cc1	-9	63*[fluorescence artefact?]	21	27	i	125
O=c1c2cc(N3CCOCC3)ccc2[nH]c(=S)n1Cc1ccco1	-19	47	6	51*	i	99
COc1ccc(S(=O)(=O)NCc2ccc(C(=O)O)cc2)cc1	0	-6	3	-11	i	107
Cc1ccc(C(=O)Nc2cc(N)ccc2N)cc1	.	.	.	.	i	.
COc1cccc(C(=O)N2CCN(c3ncccn3)CC2)c1	-11	-2	-24	-1	i	110
Cc1ccc(S(=O)(=O)C2(C(=O)N3CCCCCC3)CC2)cc1	-11	-17	-4	80*[fluorescence artefact?]	i	108
Cc1ccc(C(=O)Nc2c(C)ccc3nsnc23)cc1	.	.	.	.	i	.
CSc1ccccc1NC(=O)c1ccccc1N(C)S(C)(=O)=O	-15	-1	-14	-4	i	104
COc1ccc(N2C(=O)C3C4C=CC(C4)C3C2=O)c(OC)c1 (configuration not stated)	3	16	-5	23	i	121
CC1Cc2ccccc2N1c1nc(C2CC2)nc2c1nnn2Cc1ccccc1 (configuration not stated)	.	8	.	20	.	166
COCCCNc1nc2c([nH]1)c(=O)[nH]c(=O)n2C	0	-8	6	52*	i	159
Cc1ccccc1C(=O)Nc1cccc(NC(=O)c2cccc(Br)c2)c1	.	.	.	.	i	.
COc1ccc(-c2nn(-c3ccccc3)cc2/C=N/N2C(=O)CSC2=S)cc1	.	-21	.	-1	.	313*[fluorescence artefact?]
Cc1ccc(C(=O)CSc2nnc(-c3cccs3)n2C)o1	3	46	-10	14	i	47
Cn1ncc([N+](=O)[O-])c1CC(=O)O	.	.	.	.	i	.
CSc1ncccc1C(=O)OCc1ccccc1F	89*	-5	29	-5	i	101
COc1ccccc1-c1nnc(NC(=O)C(C)C)s1	14	0	12	5	i	125
N#Cc1c(NCCN)nc(NCc2ccccc2)c2c1CCN(Cc1ccccc1)C2	12	79*	2	38	.	96
SMILES	RORA act	ERa SRC1 inh	SF1 activator	ERb coact inh	BAP1 inh	ERa coact pot
CN1C(=O)C(=C2CCCCCC2)SC1=S	-18	-6	-4	-11	i	103
O=C1CSC(c2ccc(OC(F)F)cc2)N1c1ccc(Br)cc1 (configuration not stated)	.	.	.	.	i	.
CN(C)C(=O)CSc1nnc(C23CC4CC(CC(C4)C2)C3)o1	18	-3	88*	-6	i	119
COc1ccc2cc3c(N)nn(C(=O)Cc4ccc(Cl)cc4)c3nc2c1	.	60*	.	46	.	77
O=C(Oc1cccc(Oc2ccccc2)c1)N1CCOCC1	-7	-1	0	-9	i	94
O=C(Nc1ccc(Cl)c([N+](=O)[O-])c1)C1c2ccccc2Oc2ccccc21	.	.	.	.	i	.
COc1ccc(C)cc1NC(=O)c1cc2c(CO)cnc(C)c2oc1=N	-10	-28	24	14	i	239*[fluorescence artefact?]
O=C(c1ccc(Cl)s1)N1CCc2ccccc21	47	-17	62*	-15	i	115
CCOC(=O)CSc1nnc(Cc2cc(=O)[nH]c(=O)[nH]2)n1-c1ccc(Cl)cc1	-7	0	17	96*[fluorescence artefact?]	i	119
O=C1CSC(c2cccs2)N1c1ccccc1 (configuration not stated)	-12	7	-12	0	i	112
O=c1[nH]c2cc3c(cc2cc1CN(Cc1ccccc1)Cc1nnnn1Cc1ccco1)OCCO3	9	20	7	26	i	216*
Cc1ccc2nc(N3CCN(Cc4nnnn4Cc4ccccc4)CC3)c(C#N)cc2c1	-10	39	12	30	.	372*[fluorescence artefact?]
CCC(=O)NC(c1ccc(OC)c(OC)c1)c1ccc2cccnc2c1O (configuration not stated)	.	.	.	.	i	.
CC(=O)NC(=O)c1cc2ccccc2oc1=Nc1ccc(I)cc1	.	.	.	.	i	.
CC(=O)c1ccc(NC(=O)c2ccc3nc(-c4ccco4)c(-c4ccco4)nc3c2)cc1	.	92*[fluorescence artefact?]	.	95*[fluorescence artefact?]	.	29
CCCCNC(=O)c1ccc2nc(-c3ccco3)c(-c3ccco3)nc2c1	-16	.	19	.	i	.
CN1CCN(C(c2cccnc2)c2ccc3cccnc3c2O)CC1 (configuration not stated)	21	78*[fluorescence artefact?]	1	60*[fluorescence artefact?]	i	83
CCN(CC)C(=O)c1c[nH]c2ccc(S(=O)(=O)Nc3cc(C)cc(C)c3)cc2c1=O	-4	56*	5	24	i	26
Cc1cc2nc(Nc3nc(-c4ccccc4)cc(=O)[nH]3)nc(C)c2cc1C	.	.	.	.	i	.
COC(=O)c1sccc1NC(=O)c1cc(-c2ccccc2Cl)nc2ccccc12	.	.	.	.	i	.
Cn1c(=O)[nH]c(=O)c2c1nc(SCc1ccccc1Cl)n2CCc1ccccc1	.	.	.	.	i	.
NS(=O)(=O)c1ccc(NC(=O)C2COc3ccccc3O2)cc1 (configuration not stated)	.	-5	.	-1	.	98
Cc1sc2nc(SCC(=O)Nc3c(C)n(C)n(-c4ccccc4)c3=O)n(C)c(=O)c2c1C	-2	70*[fluorescence artefact?]	7	62*[fluorescence artefact?]	i	24
Cc1ccc2nc(N3CCN(S(=O)(=O)c4ccc(C)c(Cl)c4)CC3)c(C#N)cc2c1	.	48	.	50*[fluorescence artefact?]	.	244*[fluorescence artefact?]
COc1ccc(S(=O)(=O)N2Cc3ccccc3CC2C(=O)Nc2nccs2)cc1OC (configuration not stated)	18	0	71*	0	i	101
CCOc1ccc2nc(Nc3nc(CSc4nnnn4-c4ccccc4)cc(=O)[nH]3)nc(C)c2c1	.	70*[fluorescence artefact?]	.	39	.	216*[fluorescence artefact?]
COc1ccc(CN2C(=O)c3cccnc3C2Nc2cc(Cl)ccc2OC)cc1 (configuration not stated)	-9	-37	6	-9	i	357*[fluorescence artefact?]
O=C(Nc1ccc2nc(C3CC3)n(Cc3ccc(F)cc3)c(=O)c2c1)c1ccco1	11	4	-22	-7	i	90
